Measured values: ChEMBL document CHEMBL3352693, “Notolutesins A-J, dolabrane-type diterpenoids from the Chinese liverwort Notoscyphus lutescens” (J Nat Prod, 2014)
Structures can show the parent of a compound that is named as a salt.

Tests used:
Assay type in all cases: functional, cell-based
[1] = Cytotoxicity against human PC3 cells after 24 hrs by MTT assay; conditions: PC-3, 24 h
In short: (§1)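 Cells seeded 24 h before treatment, then exposed continuously to a range of compound concentrations (dissolved in DMSO) for 24 h. MTT (5 mg/mL in PBS) added, 4 h at 37 °C, 5% CO2; absorbance read at 570 nm. IC50 (50% growth inhibition) derived from plotted data, untreated cells as 100%; at least three experiments. Taxol and adriamycin as positive controls.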

[2] = system: A549; test: Cytotoxicity against human A549 cells after 24 hrs by MTT assay; conditions: A549, 24 h; in short: as §1
[3] = system: DU-145; test: Cytotoxicity against human DU145 cells after 24 hrs by MTT assay; conditions: DU-145, 24 h; in short: as §1
[4] = Cytotoxicity against human NCI-H1688 cells after 24 hrs by MTT assay; conditions: NCI-H1688, 24 h; in short: as §1

| Structure (SMILES) | IC50 [1] | IC50 [2] | IC50 [3] | IC50 [4] |
| --- | --- | --- | --- | --- |
| C=C[C@@]1(C)CC[C@@]2(C)[C@@H](CC[C@]34COC(=O)C3=C[C@@H](O)C[C@@H]42)C1 | 6.2 µM | > 10 µM | > 10 µM | > 10 µM |
| COc1cccc2c1C(=O)c1c(O)c3c(c(O)c1C2=O)C[C@@](O)(C(=O)CO)C[C@@H]3O[C@H]1C[C@H](N)[C@H](O)[C@H](C)O1 [DOXORUBICIN HYDROCHLORIDE] | 11.7 µM | 23.7 µM | 21.4 µM | 4.22 µM |
| CC(=O)O[C@H]1C(=O)[C@@]2(C)[C@H]([C@H](OC(=O)c3ccccc3)[C@]3(O)C[C@H](OC(=O)[C@H](O)[C@@H](NC(=O)c4ccccc4)c4ccccc4)C(C)=C1C3(C)C)[C@]1(OC(C)=O)CO[C@@H]1C[C@@H]2O [PACLITAXEL] | 0.94 µM | – | 1.79 µM | 0.85 µM |
